For data set [1], the system named is MCF7. Kind of data set: Cytotoxicity against human MCF7 cells at 5 uM after 72 hrs by XTT colorimetric assay. In kind it is functional. Summed up: (§1)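 Initial screen on a five-line panel (A549, COS-7, MCF-7, WiDr, NIH3T3). Compounds were tested at concentrations up to 5 µM. Read-out was percent inhibition of cell growth at the highest concentration, 5 µM.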
(In general: Tetrazolium assays rely on reduction of a dye to a coloured formazan, in cell work by metabolically active cells.)

Data set [2] deals with A549. Nature of the data set: Cytotoxicity against human A549 cells at 5 uM after 72 hrs by XTT colorimetric assay. In kind it is functional. Summed up: as §1
The test system of data set [3] is MCF7. Nature of the data set: Cytotoxicity against human MCF7 cells after 72 hrs by XTT colorimetric assay. In kind it is functional, cell-based. As to conditions: MCF7, 72 h. Summed up: (§2)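 Seven-line tumour panel run with an XTT colorimetric cytotoxicity read-out; IC50 values estimated from the XTT data. Tissue origins: A549 lung carcinoma, MCF-7 breast cancer, OVCAR-3 ovarian cancer, PC-3 prostate cancer, WiDr colorectal cancer.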

Data set [4] relates to WiDr. Kind of data set: Cytotoxicity against human WiDr cells after 72 hrs by XTT colorimetric assay.
Data set [5] deals with A549. Nature of the data set: Cytotoxicity against human A549 cells after 72 hrs by XTT colorimetric assay. In kind it is functional, cell-based. As to conditions: A549, 72 h. Summed up: as §2
The next data set has as its system OVCAR-3. Nature of the data set: Cytotoxicity against human OVCAR-3 cells after 72 hrs by XTT colorimetric assay. The conditions noted are these: OVCAR-3, 72 h. In kind it is functional, cell-based. Summed up: as §2
For another data set, the system named is PC-3. Nature of the data set: Cytotoxicity against human PC3 cells after 72 hrs by XTT colorimetric assay. In kind it is functional, cell-based. As to conditions: PC-3, 72 h. Summed up:
as §2

In a further data set the test system is JVM-2. Nature of the data set: Cytotoxicity against human JVM2 cells after 72 hrs by XTT colorimetric assay. In kind it is functional, cell-based. The conditions noted are these: JVM-2, 72 h. Summed up:
(§3)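 Mantle cell lymphoma lines (JeKo-1, JVM-2), screened within a seven-line human tumour panel. Viability read out by XTT colorimetric cytotoxicity assay, with IC50 estimated from the resulting growth inhibition data.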

Data set [6] can be described thus: Cytotoxicity against human JeKo1 cells after 72 hrs by XTT colorimetric assay. In kind it is functional, cell-based. The conditions noted are these: JeKo-1, 72 h. Summed up:
as §3

The test system of data set [7] is MCF7. Nature of the data set: Cytotoxicity against human MCF7 cells upto 5 uM after 72 hrs by XTT colorimetric assay. In kind it is functional, cell-based. Summed up:
as §1

The next data set relates to NIH3T3. Nature of the data set: Cytotoxicity against mouse NIH3T3 cells upto 5 uM after 72 hrs by XTT colorimetric assay. As to conditions: nih3t3, 72 h. In kind it is cell-based. Summed up:
as §1

The nature of data set [8]: Cytotoxicity against african green monkey COS7 cells upto 5 uM after 72 hrs by XTT colorimetric assay. In kind it is cell-based. The conditions noted are these: chlorocebus aethiops, cos-7, 72 h. Summed up: as §1
For data set [9], the system named is A549. Nature of the data set: Cytotoxicity against human A549 cells upto 5 uM after 72 hrs by XTT colorimetric assay. In kind it is functional, cell-based. Summed up: as §1
Data set [10] concerns WiDr. Kind of data set: Cytotoxicity against human WiDr cells upto 5 uM after 72 hrs by XTT colorimetric assay. In kind it is functional, cell-based. Summed up: as §1

This note sets out measurements from ChEMBL document CHEMBL1140114, “Antitumor compounds based on a natural product consensus pharmacophore” (J Med Chem, 2008).

pIC50: −log10 of the molar value. Active and inactive are the calls of the source. No cut-off for these calls is given here.

Regarding `CC(=O)O[C@@H](C)/C=C\C(=O)N[C@H]1CC[C@@H](COC(=O)OC[C@@H]2C[C@]3(CO3)CC(C)(C)O2)CC1`, the Activity in the data set on MCF7 [1] and in the data set with A549 [2] was 10% each time.

As for `CC[C@H](O)[C@@H](C)[C@H]1O[C@@H]1C[C@H](C)/C=C/C=C(\C)[C@H]1OC(=O)C[C@H](O)CC[C@@](C)(O)[C@@H](OC(C)=O)CC[C@@H]1C` [PLADIENOLIDE B], the negative-log IC50 (pIC50) (usually the IC50 on a negative log10 scale, so that one unit is a factor of ten) with MCF7 [3] is 9.40; with WiDr [4], 9.07; in the data set on A549 [5], 8.85; in the data set with OVCAR-3 it was 9.40; with PC-3, 8.64.

With `CC(=O)O[C@@H](C)/C=C\C(=O)N[C@H]1CC[C@@H](C/C=C(C)/C=C/[C@@H]2C[C@]3(CO3)CC(C)(C)O2)CC1`, the pIC50 was 5.64 in the data set on MCF7 [3]; 6.89 with JVM-2; 5.69 in the data set on WiDr [4]; 5.33 in the data set with A549 [5]; 7.00 in [6]; 5.70 in the data set on OVCAR-3. Besides, the pIC50 in the data set with PC-3 was 5.67.

Consider `CC(=O)O[C@@H](C)/C=C\C(=O)N[C@H]1CC[C@@H](CNC(=O)OC[C@@H]2C[C@]3(CO3)CC(C)(C)O2)CC1`, for which the result in the data set on MCF7 [7], with A549 [9] and in the data set with WiDr [10] was inactive. Besides, the Activity entry (in the data set with NIH3T3; in data set [8]) was “Not Active” in each case.

For the compound `CC(=O)O[C@@H](C)/C=C\C(=O)N[C@@H]1C[C@H](C)[C@H](C/C=C(C)/C=C/[C@H]2O[C@](C)(O)C[C@@]3(CO3)[C@@H]2O)O[C@@H]1C`, the pIC50 in the data set on MCF7 [3] is 8.74; in the data set on A549 [5], 8.89.
